The entries come from a sample that favours hits as a whole.
PvdQ inh: P. aeruginosa PvdQ acylase inhibition; 340,000 compounds, 0.063% hits; inhibition, % at 10 µM; purified PvdQ acylase, fluorescence plate reader; in the data active means inhibition above about 30%, passing the limit was not always enough;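 further: 0% = vehicle neutral wells and 100% = reference inhibitor wells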
CHOP UPR activ: apoptotic UPR (CHOP) activation. CHO-CHOP luciferase reporter, luminescence; percent of tunicamycin response over DMSO baseline. activation, % at 10 µM. 330,000 compounds, 0.34% hits. AID 449763;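 active means at 10 µM dose, activation of 40% or more, normalized to positive control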;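 further: 100% = tunicamycin at 10 µg/mL and 0% = DMSO alone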
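Assay system: CHO-CHOP cells, stable luciferase reporter of PERK-eIF2a-CHOP signalling / Buffer or medium: F12 plus 10% serum / Compound dosing: one dose, 10 µM in 0.5% DMSO / Times: 6 h compound treatment, 37 °C / Technique: luciferase luminescence / Read-out: % reporter activation, DMSO baseline versus tunicamycin full activation / Benchmarks: tunicamycin and DMSO controls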
UPR XBP1 act: adaptive UPR (XBP1) activation. CHO-XBP1 luciferase reporter, IRE1-XBP1 UPR activation, luminescence; percent of tunicamycin response, DMSO as zero. activation, % at 20 µM. 330,000 compounds, 0.33% hits;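 active means versus positive control, 20 µM dose yields 30% or more activation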;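 further: 100% = tunicamycin at 10 µg/mL and 0% = DMSO only wells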
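Material – CHO cell line with stable XBP1 luciferase reporter · Buffer or medium – F12 plus 10% FBS · Compound – single point, 20 µM final compound, 1% DMSO · Schedule – 16-18 h cell attachment at 37 °C, then 6 h compound exposure · Signal – Steady-Glo luminescence read · Benchmarks – high control tunicamycin 10 µg/mL final, low control DMSO vehicle only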
CHOP inhibitor: CHOP inhibition in unfolded protein response. AID 2732. inhibition, % at 10 µM. CHO-K1 CHOP-promoter luciferase, tunicamycin-induced, 15-18 h. 220,000 compounds, 3.8% hits;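 active means compounds that reduced the stress-induced luciferase reporter signal by more than about 70% of percent inhibition, limit read from the data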;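 further: 0% = tunicamycin plus vehicle and 100% = wells without tunicamycin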
CHOP inh conf: confirmation of CHOP induction inhibitors; shares compounds with CHOP inhibitor; CHO-CHOP promoter luciferase reporter, tunicamycin-induced, luminescence; inhibition, % at 10 µM; 2,100 compounds, 45% hits; AID 504437;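 active means mean of three repeat readings of reporter signal inhibition above a set limit, cut at about 70% in these data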;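 further: 0% = tunicamycin plus vehicle and 100% = wells lacking tunicamycin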
Active calls of the source: *.

Results for CCc1c(C)nc(N2CCN(c3ccccc3)CC2)[nH]c1=O ?
PvdQ inh: 4; CHOP UPR activ: 1; UPR XBP1 act: 0

How did Cc1ccc(/C=C2\SC(=S)N(CCCC(=O)Nc3ccccn3)C2=O)cc1 do in these assays?
PvdQ inh: 1; CHOP UPR activ: -11; UPR XBP1 act: -8; CHOP inhibitor: 111*; CHOP inh conf: 114*

How did CCOc1ccc(S(=O)(=O)N(CC(=O)N/N=C/c2ccc(-c3ccc([N+](=O)[O-])cc3)o2)c2ccccc2)cc1 do in these assays?
PvdQ inh: -1; CHOP UPR activ: -2; UPR XBP1 act: 0; CHOP inhibitor: 36

How did O=S(=O)(NCCc1ccccc1)c1ccc(S(=O)(=O)N2CCCCC2)cc1 do in these assays?
PvdQ inh: -12; CHOP UPR activ: -1; UPR XBP1 act: 0; CHOP inhibitor: 20

What do the screens show for `O=C(/C=C/c1ccncc1)c1ccc(NC(=O)c2ccccc2F)cc1`?
PvdQ inh: -10; CHOP inhibitor: 106*; CHOP inh conf: -125

Results for Cc1ccc(S(=O)(=O)N(C)CC(O)Cn2c3ccccc3c3ccccc32)cc1 (centres undefined) ?
PvdQ inh: -10; CHOP UPR activ: 1; UPR XBP1 act: 3; CHOP inhibitor: 101*; CHOP inh conf: 42

What do the screens show for `CCOc1ncnc2c1oc1nc(CC(C)C)c3c(c12)CC(C)(C)OC3`?
PvdQ inh: -19; CHOP UPR activ: 1; UPR XBP1 act: 8; CHOP inhibitor: -7

What do the screens show for `CCOc1cnn(-c2cc(Oc3ccc(C)cc3)ncn2)c(=O)c1Cl`?
PvdQ inh: -22; CHOP UPR activ: 1; UPR XBP1 act: 0; CHOP inhibitor: 45

Results for Cc1cccc(N2C(=O)N3[C@@H]4c5ccccc5OC[C@@H]4[C@@H](c4ccccc4)[C@@]3(C)C2=O)c1 ?
PvdQ inh: 11; CHOP UPR activ: -1; UPR XBP1 act: -1

How did CCOc1ccc(-c2nc(N)ncc2Oc2cccc(OC)c2)c(O)c1 do in these assays?
PvdQ inh: -21; CHOP UPR activ: 0; UPR XBP1 act: 3; CHOP inhibitor: 110*; CHOP inh conf: 25

Results for CC[N+](C)(CC)CC(O)COCC1COc2ccccc2O1 (centres undefined) ?
PvdQ inh: -6; CHOP UPR activ: 0; UPR XBP1 act: 2; CHOP inhibitor: 2

How did Oc1ccc(Br)cc1-c1nc2cnccn2c1NC1CCCCC1 do in these assays?
PvdQ inh: -9; CHOP UPR activ: 0; UPR XBP1 act: 9; CHOP inhibitor: 98*; CHOP inh conf: 87*

How did COc1ccc2cc(-c3ccccc3F)ncc2c1 do in these assays?
PvdQ inh: 2; CHOP UPR activ: 3; UPR XBP1 act: -3

Results for O=[N+]([O-])c1cccnc1N1CCC(c2cc(-c3cccc(C(F)(F)F)c3)n[nH]2)CC1 ?
PvdQ inh: -2; CHOP UPR activ: 2; UPR XBP1 act: 0; CHOP inhibitor: 103*; CHOP inh conf: 48

What do the screens show for `CCN(CCO)c1ncnc2c1sc1nc(CC(C)C)c3c(c12)CC(C)(C)OC3`?
PvdQ inh: 8; CHOP UPR activ: 1; UPR XBP1 act: 12; CHOP inhibitor: 106*; CHOP inh conf: 92*

How did Cc1ccc(CNC(=O)C2CCC(CNc3nc(=S)[nH]c4ccccc34)CC2)cc1 (centres undefined) do in these assays?
PvdQ inh: -9; CHOP UPR activ: -2; UPR XBP1 act: 0; CHOP inhibitor: 98*; CHOP inh conf: 40

What do the screens show for `Cc1ccc(NC(=O)c2ccccc2NC(=O)c2cccs2)cc1`?
PvdQ inh: -1; CHOP UPR activ: 2; UPR XBP1 act: 1

What do the screens show for `CN(C)S(=O)(=O)c1cccc(NC(=S)N/N=C/c2cccc(O)c2)c1`?
PvdQ inh: -10; CHOP UPR activ: 1; UPR XBP1 act: 1; CHOP inhibitor: 10

Results for CC(=O)OCC(OC(C)=O)C(OC(C)=O)C(OC(C)=O)C(=O)Nc1ccccc1 (centres undefined) ?
PvdQ inh: 14; CHOP UPR activ: -2; UPR XBP1 act: -4; CHOP inhibitor: 5

Results for Cc1cc(Br)c2c(c1)/C(=C/C(=O)c1cccs1)C(=O)N2 ?
PvdQ inh: -11; CHOP UPR activ: 15; UPR XBP1 act: 17; CHOP inhibitor: 99*; CHOP inh conf: 80*

What do the screens show for `O=P(CCCCCCCCCP(=O)(c1ccccc1)c1ccccc1)(c1ccccc1)c1ccccc1`?
PvdQ inh: -16; CHOP UPR activ: 10; UPR XBP1 act: 2; CHOP inhibitor: 100*; CHOP inh conf: 50

What do the screens show for `CCOC(=O)COc1ccccc1/C=C\[N+](=O)[O-]`?
PvdQ inh: -17; CHOP inhibitor: 107*; CHOP inh conf: 86*

How did Cc1ccc(S(=O)(=O)N2CCOCC2)cc1NC(=O)c1cc2c(s1)CCC2 do in these assays?
PvdQ inh: -13; CHOP UPR activ: 0; UPR XBP1 act: -1; CHOP inhibitor: 3

What do the screens show for `Cc1cccc(C)c1NC(=O)C(=O)NCC1CCCN1S(=O)(=O)c1ccccc1` (centres undefined)?
PvdQ inh: 1; CHOP UPR activ: -1; UPR XBP1 act: -4

Results for Clc1ccc2c(N/N=C/c3ccc(Br)cc3)ccnc2c1 ?
PvdQ inh: -7; CHOP inhibitor: 103*; CHOP inh conf: 96*

Results for COc1ccc(-c2[nH]ncc2/C=C(/C#N)C(=O)NC2CCCCCC2)cc1 ?
PvdQ inh: 1; CHOP UPR activ: 1; UPR XBP1 act: 3; CHOP inhibitor: 99*; CHOP inh conf: 82*

Results for Cc1cc(C)c2c(c1)/C(=C/C(=O)c1ccc(Br)s1)C(=O)N2 ?
PvdQ inh: -11; CHOP UPR activ: -9; UPR XBP1 act: -9; CHOP inhibitor: 110*; CHOP inh conf: 54

What do the screens show for `Cc1ccc(NC(=O)/C(=C/c2cccs2)NC(=O)c2ccco2)cc1`?
PvdQ inh: 2; CHOP UPR activ: 1; UPR XBP1 act: -3; CHOP inhibitor: -5

Results for CN1C[C@@H]2[C@@H]3C(=O)N(C)C(=O)[C@@H]3[C@](C)(C1=O)N2C(=O)c1ccc(Cl)c(Cl)c1 ?
PvdQ inh: 2

Results for COc1ccc(OC)c(NC(=O)CSc2nnc(NC(=O)c3ccco3)s2)c1 ?
PvdQ inh: 14; CHOP UPR activ: -1; UPR XBP1 act: -1

How did CSc1nc(Cc2ccccc2)nc2ccccc12 do in these assays?
PvdQ inh: -10; CHOP UPR activ: -1; UPR XBP1 act: 3; CHOP inhibitor: 44
